# Assay results as given in ChEMBL document CHEMBL4371092, “3,4- seco-Norclerodane Diterpenoids from the Roots of Polyalthia laui” (J Nat Prod, 2019).
# Key:
# [1] = Cytotoxicity against human C8166 cells after 72 hrs by MTT assay; assay type: cell-based
# In short: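 C8166 cells were tested for cytotoxicity by MTT assay, with CC50 defined as the 50% cytotoxic concentration.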
# A549 = experiment: Cytotoxicity against human A549 cells after 72 hrs by MTT assay; assay type: cell-based; conditions: A549, 72 h
# In short: (§1)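 Human tumour lines MCF7 (breast), HeLa (cervical carcinoma) and A549 (lung adenocarcinoma) were tested by MTT assay for cytotoxicity, with doxorubicin as the positive control.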
# [2] = test system: Human immunodeficiency virus 1; experiment: Antiviral activity against HIV1 3B infected in human MT4 cells assessed as reduction in virus-induced cytopathic effect by measuring number of syncytia after 3 days by inverted microscopic method; assay type: functional, organism-based; conditions: Human immunodeficiency virus 1, 3B, MT4, 72 h
# In short: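 Anti-HIV-1 activity was scored as inhibition of viral cytopathic effect, and EC50 was taken as the 50% effective concentration. AZT (3′-azido-3′-deoxythymidine) was run as the positive control.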
# MCF7 = experiment: Cytotoxicity against human MCF7 cells after 72 hrs by MTT assay; assay type: cell-based; conditions: MCF7, 72 h; in short: as §1
# HeLa = experiment: Cytotoxicity against human HeLa cells after 72 hrs by MTT assay; assay type: cell-based; in short: as §1
# [3] = Therapeutic index, ratio of CC50 for human C8166 cells to EC50 for HIV1 3B infected in human MT4 cells; assay type: toxicity, cell-based; conditions: read-out: Ratio CC50/EC50
# In short: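 TI was computed as CC50/EC50. CC50 came from an MTT cytotoxicity assay on C8166 cells, and EC50 from inhibition of HIV-1 cytopathic effect, with AZT as the positive control.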
SMILES,CC50 at 72 h [1],IC50 (A549),EC50 [2],IC50 (MCF7),IC50 (HeLa),selectivity ratio [3]
C/C(=C\C(=O)O)CC[C@@]1(C)[C@H](C)CC[C@]2(C)[C@@H]1CC[C@@H](O)[C@]2(C)O,> 200 µM,> 10 µM,27.4 µM,> 10 µM,> 10 µM,> 7.3
CC(=O)[C@]1(C)CC[C@@H](C)[C@](C)(CC/C(C)=C/C(=O)O)[C@H]1CC(=O)O,> 200 µM,> 10 µM,12.2 µM,> 10 µM,> 10 µM,> 16.4
CC1=C(C(=O)O)C[C@@H]2[C@@](C)(CC/C(=C/C(=O)O)CO)[C@H](C)CC[C@@]12C,> 200 µM,> 10 µM,23.1 µM,> 10 µM,> 10 µM,> 8.5
CC1=CC(=O)C[C@@H]2[C@@](C)(CC/C(=C\C(=O)O)C(=O)O)[C@H](C)CC[C@@]12C,> 200 µM,> 10 µM,35.2 µM,> 10 µM,> 10 µM,> 5.7
CO[C@@H]1OC(=O)C=C1CC[C@@]1(C)[C@H](C)CC[C@@]2(C)C(C)=C(C=O)C[C@H]12,> 200 µM,> 10 µM,16.8 µM,> 10 µM,> 10 µM,> 11.9
C[C@@H]1CC[C@@]2(C)C(C(=O)O)=CCC[C@@H]2[C@@]1(C)CC/C(=C\C(=O)O)C(=O)O,> 200 µM,> 10 µM,19.8 µM,> 10 µM,> 10 µM,> 16.4
Cc1cn([C@H]2C[C@H](N=[N+]=[N-])[C@@H](CO)O2)c(=O)[nH]c1=O [ZIDOVUDINE],5230 µM,,0.02 µM,,,338000
